Assay outcomes from PubChem BioAssay.
In the library only some 1.4% were active in any assay of this set; here they are far more common.
Env fusion inh: blocks HIV Env-driven cell-cell fusion. AID 651610. 1.1% of 360,000 active. HeLa-JRFL Env/CEM21 cell fusion, luciferase. inhibition, % at 12.3 µM;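 active = mean replicate inhibition score of at least 50 and every replicate individually at or above 50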
ERp5 inh: inhibitors of human ERp5. AID 651711. ERp5 insulin aggregation, absorbance 650 nm, 90 min. 0.05% of 350,000 active. inhibition, % at 9.99 µM;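 active = mean replicate inhibition above about 25%, with every replicate also reaching it, limit read from the data, passing the limit was not always enough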
Target sequence (Q15084 whole entry, looked up): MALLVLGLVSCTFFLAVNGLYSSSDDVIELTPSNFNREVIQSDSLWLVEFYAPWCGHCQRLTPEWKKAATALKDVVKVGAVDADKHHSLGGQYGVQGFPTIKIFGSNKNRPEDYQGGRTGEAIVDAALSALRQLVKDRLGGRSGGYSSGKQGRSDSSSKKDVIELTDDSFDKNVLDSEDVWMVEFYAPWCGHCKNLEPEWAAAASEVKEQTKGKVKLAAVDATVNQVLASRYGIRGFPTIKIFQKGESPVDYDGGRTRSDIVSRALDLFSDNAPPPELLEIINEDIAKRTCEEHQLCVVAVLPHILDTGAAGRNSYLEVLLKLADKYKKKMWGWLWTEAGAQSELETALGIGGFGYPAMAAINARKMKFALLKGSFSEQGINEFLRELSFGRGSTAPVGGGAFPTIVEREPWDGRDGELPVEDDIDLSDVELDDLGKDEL
FN deposit inh: fibronectin deposition inhibition; AH1F fibroblasts, Alexa488-fibronectin deposition fluorescence, overnight; 0.086% of 350,000 active; inhibition, % at 12.6 µM;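 active = mean inhibition across replicates of 30% or more, regardless of how many single replicates reach that level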
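Measured by – fluorescence 485/525 nm · System – AH1F fibroblast monolayer, labelled fibronectin deposition · Amount – 10000 cells per well · Buffer or medium – serum-reduced DMEM (2% serum) · Doses – single dose, pinned · Also added – fluorescent fibronectin at 24 nM final · Schedule – 1 h cell attachment, overnight exposure to compound and label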
GSIS activator: primary screen for activators of insulin secretion dependent on glucose, INS-1E cells, GLuc reporter luminescence. 0.61% of 370,000 active. activation, % at 16.6 µM. INS-1E GLuc reporter insulin secretion, 2-3 h. AID 743287;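 active = lowest replicate activation of at least 40%, so every replicate reaches that level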
PDI inh: blocks human protein disulfide isomerase activity. P07237. PDI insulin aggregation turbidity, A650, 90 min. inhibition, % at 10 µM. 0.052% of 350,000 active. AID 588391;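 active = mean inhibition across replicates of 30% or more, whatever share of single replicates reach that level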
Numbers stand for hits; 0 = inactive; - = not tested or not shown; [ ] = dose if it differs, or a comment.

SMILES | Env fusion inh | ERp5 inh | FN deposit inh | GSIS activator | PDI inh
Cc1ccc(Cc2c(-c3cccc(Cl)c3)nc3ccc(C)cn23)cc1 | 62 | 0 | 0 | 0 | -
COc1ccc(C(C(=O)NC(C)(C)C)N(Cc2ccco2)C(=O)CCC(=O)Nc2cc(C)on2)cc1 (stereo not given) | 0 | - | 0 | - | 0
COc1cccc(CNC(=O)C[C@H]2CC[C@H](NC(=O)C3CCOCC3)[C@@H](CO)O2)c1 | 0 | 0 | 0 | 0 | -
COc1cccc2sc(N(CCCN(C)C)C(=O)c3ccc(S(=O)(=O)N4CCc5ccccc5C4)cc3)nc12 | 0 | 0 | - | 0 | 0
CCOc1ncnc2c1oc1nc(CC(C)C)c3c(c12)CC(C)(C)OC3 | - | 0 | - | 0 | 0
S=C(NCC1CCCO1)N1CCN(c2nc(-c3ccc(Cl)cc3)cs2)CC1 (stereo not given) | 57 | 0 | - | 0 | 0
COc1ccccc1C(=O)N/C(=C\c1ccc(Br)cc1)C(=O)NCC(=O)O | 0 | 0 | 0 | 0 | 0
Cn1nc(CC(=O)Nc2ccc3c(c2)CCC3)c2ccccc2c1=O | 79 | - | 0 | - | 0
Cc1ccc(S(=O)(=O)Nc2ccc3c(c2)CC(=O)N([C@@H](C)CO)C[C@H](C)[C@H](CN(C)Cc2ccc(-c4ccccc4)cc2)O3)cc1 | 0 | 0 | 0 | 0 | -
C[C@H](CO)N1C[C@H](C)[C@H](CN(C)Cc2ccc3c(c2)OCO3)Oc2ccc(NC(=O)Nc3cccc4ccccc34)cc2CC1=O | - | 0 | - | 0 | -
COc1ccc(C(=O)/C=C2/c3ccccc3CC(C)(C)N2C)cc1OC | 0 | 0 | 0 | 41 | 0
N#Cc1c(OCC(=O)c2ccccc2)nc2c(c1-c1ccco1)CCc1ccccc1-2 | 0 | - | - | - | 0
C[C@@H]1CC[C@H]2C(=O)N3[C@@H](CC[C@@H](C)[C@@H]3c3ccc(Br)cc3)C(=O)N2[C@H]1c1ccc(Br)cc1 | 77.3 | 0 | 0 | 0 | 0
CCOc1cc(/C=C2\CN(CC)C/C(=C\c3ccc(O)c(OCC)c3)C2=O)ccc1O | 66.6 | 0 | 0 | 0 | 0
C[C@@H]1CN([C@@H](C)CO)C(=O)c2cc(-c3ccncc3)cnc2O[C@H]1CN(C)C(=O)C1CC1 | 0 | - | - | 0 | -
Cc1ccc(CNC(=O)c2ccc3nc4[nH]c5ccccc5c4nc3c2)cc1 | 0 | - | 0 | 61.3 | -
O=C(c1ccccc1F)N1C[C@H]2[C@@H](c3ccccc31)[C@H](CO)N2C(=O)c1ccncc1 | - | 0 | 0 | 0 | -
C=CCn1c(COc2ccc(Cl)cc2)nnc1SCc1ccc(C#N)cc1 | 58.0 | - | - | 0 | 0
CCN(CC)CCOC(=O)c1ccc(N/C=C(/C#N)c2nc(-c3cccc(OC)c3)cs2)cc1 | 0 | 0 | 0 | - | 0
Clc1nc2c(-c3ccccc3)nnn2c2ccccc12 | 0 | 0 | 0 | 0 | 0
Cc1cccc(NC(=O)C2CCN(S(=O)(=O)c3ccc4c(c3)OCCCO4)CC2)n1 | 83.0 | 0 | 0 | 0 | 0
CCN(C[C@H]1N[C@@](C)(C(=O)OC)[C@H]2C(=O)N(Cc3ccccc3)C(=O)[C@@H]12)C(=O)Nc1ccc(Cl)cc1 | 64 | 0 | 0 | 0 | 0
Cc1ccc(C(c2nnnn2CS(=O)(=O)c2ccc(C)cc2)N2CCCC2)cc1 (stereo not given) | 73 | 0 | 0 | 0 | 0
CCCn1c(SCC(=O)Nc2ccc(NC(=O)CC)cc2)nc2c1c(=O)n(C)c(=O)n2C | 0 | 0 | 0 | 0 | 0
O=C(c1ccco1)N1CCN(C2CN(Cc3ccc([N+](=O)[O-])cc3)S(=O)(=O)C2)CC1 (stereo not given) | 0 | 0 | 0 | 0 | 0
SMILES | Env fusion inh | ERp5 inh | FN deposit inh | GSIS activator | PDI inh
COc1ccc2c3c([nH]c2c1)[C@@H](CO)N(C(=O)Nc1ccc(F)cc1)CC31CN(S(=O)(=O)c2ccccc2)C1 | 0 | 0 | - | 0 | -
COc1ccccc1C(=O)NCCC(=O)Nc1nc2ccccc2[nH]1 | - | 0 | 0 | 0 | 0
COc1cc(OC)cc(C(=O)N[C@H](C(=O)NCCc2c[nH]c3ccccc23)C(C)C)c1 | 77.8 | 0 | 0 | 0 | 0
CC(=O)N1CC(=O)N2[C@H](C1)[C@H](c1ccc(-c3cccc(C(=O)N(C)C)c3)cc1)[C@@H]2CO | - | - | - | 0 | -
Cc1ccc(S(=O)(=O)/N=C2\CN(C)C(=O)N2C)cc1 | 0 | 0 | 0 | 45.2 | 0
CC[C@@]1(C(=O)OC)N[C@H](CN(C)C(=O)Nc2ccccc2)[C@@H]2C(=O)N(Cc3ccccc3)C(=O)[C@@H]21 | 60 | 0 | 0 | 0 | 0
S=C(NCC1CCCO1)Nc1ccc(Cl)cc1Cl (stereo not given) | 0 | - | 30.1 | 0 | 0
COc1cccc(-c2cc(C(=O)Nc3cc(C)on3)no2)c1 | 0 | - | 0 | 73 | 0
COC(=O)CN1C(c2cccc(Cl)c2)=Nc2ccc(Cl)cc2C1c1ccccc1 (stereo not given) | 56.0 | 0 | 0 | - | 0
CCOC(=O)Cn1c(=NC(=O)c2nc3ccccc3s2)sc2cc(S(N)(=O)=O)ccc21 | 0 | - | 0 | 67.5 | 0
C[C@@H]1CN([C@H](C)CO)C(=O)Cc2cc(NC(=O)Nc3ccc4c(c3)OCO4)ccc2O[C@@H]1CN(C)Cc1ccc(C(=O)O)cc1 | 0 | 0 | - | 0 | -
C[C@H]1CN([C@@H](C)CO)C(=O)c2cccc(NC(=O)C3CCOCC3)c2O[C@H]1CN(C)C(=O)Nc1ccc(F)cc1 | 0 | 0 | - | 0 | -
CC(Oc1ccc(Cl)cc1Cl)C(=O)Nc1ccc2oc(-c3ccncc3)nc2c1 (stereo not given) | 64 | - | 0 | - | 0
C[C@@H]1CCCCO[C@@H](CN(C)Cc2ccc(C(F)(F)F)cc2)[C@H](C)CN([C@H](C)CO)C(=O)c2cc(NC(=O)c3ccccc3)ccc2O1 | 79[16.7 µM] | 0 | - | 0 | -
O=C(NCc1ccccc1)[C@@H]1[C@@H](CO)[C@@H]2Cn3c(cccc3=O)[C@@H]2N1C(=O)C1CC1 | - | 0 | - | 0 | -
CC(=O)Nc1ccc(NC(=O)c2csc([C@@H]3O[C@H](CO)[C@H](O)[C@H](O)[C@H]3O)n2)cc1 | 0 | 0 | 0 | 0 | 0
Cc1noc(C)c1NC(=O)N(C)C[C@@H]1Oc2ccc(NC(=O)Nc3ccc(F)cc3)cc2C(=O)N([C@@H](C)CO)C[C@@H]1C | 0 | 0 | - | 0 | -
O=C1Cc2c([nH]c3ccc([N+](=O)[O-])cc23)-c2ccccc2N1 | 95.6 | 0 | 0 | 0 | 0
CCCCCCCCN1C(=O)[C@@H](CC(=O)NCc2cccc3ccccc23)C[C@@]2(C(=O)OC)C1=C[C@H](C(C)(C)C)O[C@@H]2C | 63.2 | 0 | 0 | 0 | -
C=CCOc1cccc(C(=O)N2CCC(CCC(=O)NC3CC3)CC2)c1 | 0 | 0 | 0 | 54.3 | 0
C/C=C/c1ccc([C@@H]2[C@@H](CO)N3C(=O)CN(S(=O)(=O)c4ccccc4)C[C@H]23)cc1 | - | 0 | 0 | 0 | -
O=S(=O)(c1ccccc1)[C@@]1(c2ccccc2)C[C@@H]2ON=C(c3cccc(Br)c3)[C@@H]2C1 | 79 | 0 | 0 | 0 | 0
CCOC(=O)C1(CCOc2ccccc2)CCN(Cc2ccc(O)c(Cl)c2)CC1 | 0 | 0 | 0 | 0 | 110.8
O=S(=O)(NCC(Nc1ccccc1)c1ccccc1)c1ccc(Cl)cc1 (stereo not given) | 98.4 | - | 0 | 0 | 0
C=C1C(=O)O[C@H]2[C@@H]1CC/C(CO)=C\CC[C@@]1(C)O[C@@H]21 | 0 | 0 | - | - | -
CCCCCCCCCCCCCCCC[n+]1ccc(/C=N/O)cc1 | 88.7 | 0 | - | 47.1 | 0
O=C(C[C@@H]1CC[C@@H](NC(=O)c2ccncc2)[C@H](CO)O1)NCCc1ccncc1 | 62[16.7 µM] | 0 | 0 | 0 | -
C[C@H]1CCCCO[C@@H](CN(C)C(=O)C2CCCCC2)[C@@H](C)CN([C@@H](C)CO)C(=O)c2cc(NC(=O)CCC(F)(F)F)ccc2O1 | 0 | 0 | - | 0 | -
